# How the values were obtained:
# [1] = Antioxidant activity assessed as trolox equivalent of AAPH-induced radical scavenging activity preincubated for 15 mins followed by AAPH addition measured every minute for 120 mins by ORAC fluorescein assay; type: functional
# Procedure, shortened: (§1)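 ORAC-FL in 75 mM phosphate buffer pH 7.40; fluorescein 150 nM final plus test antioxidant; Trolox standard at 1-8 μM final; values as Trolox equivalents.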
# Acetylcholinesterase [2] = biological target: T1, Acetylcholinesterase (Electrophorus electricus, UniProt O42275); type: single protein
# T1 sequence (O42275 whole entry, the tested form may be a part): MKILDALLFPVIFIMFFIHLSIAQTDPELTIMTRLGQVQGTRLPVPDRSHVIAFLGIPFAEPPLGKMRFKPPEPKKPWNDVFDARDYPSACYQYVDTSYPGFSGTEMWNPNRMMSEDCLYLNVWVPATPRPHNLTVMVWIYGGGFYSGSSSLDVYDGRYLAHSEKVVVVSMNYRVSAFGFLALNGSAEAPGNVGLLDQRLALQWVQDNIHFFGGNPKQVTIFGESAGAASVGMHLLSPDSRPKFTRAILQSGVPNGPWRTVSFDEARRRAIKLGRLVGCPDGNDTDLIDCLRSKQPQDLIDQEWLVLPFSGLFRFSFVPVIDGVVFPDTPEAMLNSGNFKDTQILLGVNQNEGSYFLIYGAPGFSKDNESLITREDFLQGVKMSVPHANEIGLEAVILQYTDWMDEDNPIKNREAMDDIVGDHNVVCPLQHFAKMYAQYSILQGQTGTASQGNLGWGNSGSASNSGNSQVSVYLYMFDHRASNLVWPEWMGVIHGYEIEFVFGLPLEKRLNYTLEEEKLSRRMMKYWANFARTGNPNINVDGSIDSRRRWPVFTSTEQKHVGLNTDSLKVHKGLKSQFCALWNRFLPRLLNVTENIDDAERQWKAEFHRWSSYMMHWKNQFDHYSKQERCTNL
# [3] = biological target: Amyloid-beta precursor protein (Homo sapiens) (UniProt P05067); test: Inhibition of HFIP-pretreated amyloid beta (1 to 42 residues) (unknown origin) self aggregation at 25 uM after 24 hrs by ThT-based fluorescence method relative to control
# Amyloid-beta precursor protein (Homo sapiens), sequence (P05067 whole entry, the tested form may be a part): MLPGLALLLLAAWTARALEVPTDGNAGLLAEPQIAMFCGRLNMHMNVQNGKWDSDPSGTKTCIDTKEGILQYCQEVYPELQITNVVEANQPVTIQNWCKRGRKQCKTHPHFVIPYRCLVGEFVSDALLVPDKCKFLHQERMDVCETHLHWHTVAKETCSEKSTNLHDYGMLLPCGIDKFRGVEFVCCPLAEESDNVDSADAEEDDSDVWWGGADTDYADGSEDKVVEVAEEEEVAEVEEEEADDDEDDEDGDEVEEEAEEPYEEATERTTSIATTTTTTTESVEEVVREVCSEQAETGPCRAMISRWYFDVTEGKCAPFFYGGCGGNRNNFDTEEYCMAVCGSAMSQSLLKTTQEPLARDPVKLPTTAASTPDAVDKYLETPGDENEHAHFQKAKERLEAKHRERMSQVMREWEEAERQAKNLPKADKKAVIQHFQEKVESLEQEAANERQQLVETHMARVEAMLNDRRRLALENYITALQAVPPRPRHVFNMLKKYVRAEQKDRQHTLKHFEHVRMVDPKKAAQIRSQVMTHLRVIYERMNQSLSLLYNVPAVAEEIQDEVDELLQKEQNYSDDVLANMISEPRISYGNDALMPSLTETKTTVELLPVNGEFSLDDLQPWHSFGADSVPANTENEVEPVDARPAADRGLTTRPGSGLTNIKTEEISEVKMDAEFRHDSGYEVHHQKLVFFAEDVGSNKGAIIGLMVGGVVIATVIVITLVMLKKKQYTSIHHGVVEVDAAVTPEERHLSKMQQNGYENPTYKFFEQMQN
# Procedure, shortened: (§2)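 HFIP-treated Aβ1-42, dried, redissolved in DMSO; 25 μM final peptide incubated with 25 μM compound in 50 mM phosphate buffer pH 7.40, 37 °C, 24 h; 5 μM ThT in 50 mM glycine-NaOH pH 8.0 added; fluorescence ex 446/em 490 nm.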
# [4] = biological target: T2, Amine oxidase [flavin-containing] A (Homo sapiens, UniProt P21397); test: Inhibition of recombinant human MAO-A expressed in baculovirus infected BTI insect cells at 10 uM using kynuramine as substrate after 30 mins by fluorescence based assay relative to control; conditions: 0.5 h
# T2 sequence (P21397 whole entry): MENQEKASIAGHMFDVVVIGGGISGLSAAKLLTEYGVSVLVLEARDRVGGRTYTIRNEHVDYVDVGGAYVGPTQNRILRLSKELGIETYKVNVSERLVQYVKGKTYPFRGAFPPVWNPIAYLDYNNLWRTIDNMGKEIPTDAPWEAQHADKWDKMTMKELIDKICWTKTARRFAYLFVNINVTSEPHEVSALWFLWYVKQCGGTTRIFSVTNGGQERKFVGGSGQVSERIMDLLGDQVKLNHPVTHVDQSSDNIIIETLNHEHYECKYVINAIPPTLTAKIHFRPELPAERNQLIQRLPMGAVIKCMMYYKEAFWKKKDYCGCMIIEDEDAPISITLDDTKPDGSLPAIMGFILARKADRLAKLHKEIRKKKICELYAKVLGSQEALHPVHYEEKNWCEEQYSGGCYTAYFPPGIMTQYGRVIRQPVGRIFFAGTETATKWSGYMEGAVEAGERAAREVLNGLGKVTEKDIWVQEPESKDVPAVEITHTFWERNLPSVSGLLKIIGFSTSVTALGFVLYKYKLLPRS
# [5] = Selectivity index, ratio of IC50 for equine BuChE to IC50 for electric eel AChE
# Procedure, shortened: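 Ratio of Ellman-assay IC50 values, BuChE over AChE. Enzymes were equine serum BuChE and electric eel AChE, each at 0.05 U/mL final in pH 8.0 phosphate buffer. Each IC50 is the mean of three independent experiments run in triplicate.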
# [6] = biological target: T3, Amine oxidase [flavin-containing] B (Homo sapiens, UniProt P27338); test: biochemical; type: cell-based
# T3 sequence (P27338 whole entry): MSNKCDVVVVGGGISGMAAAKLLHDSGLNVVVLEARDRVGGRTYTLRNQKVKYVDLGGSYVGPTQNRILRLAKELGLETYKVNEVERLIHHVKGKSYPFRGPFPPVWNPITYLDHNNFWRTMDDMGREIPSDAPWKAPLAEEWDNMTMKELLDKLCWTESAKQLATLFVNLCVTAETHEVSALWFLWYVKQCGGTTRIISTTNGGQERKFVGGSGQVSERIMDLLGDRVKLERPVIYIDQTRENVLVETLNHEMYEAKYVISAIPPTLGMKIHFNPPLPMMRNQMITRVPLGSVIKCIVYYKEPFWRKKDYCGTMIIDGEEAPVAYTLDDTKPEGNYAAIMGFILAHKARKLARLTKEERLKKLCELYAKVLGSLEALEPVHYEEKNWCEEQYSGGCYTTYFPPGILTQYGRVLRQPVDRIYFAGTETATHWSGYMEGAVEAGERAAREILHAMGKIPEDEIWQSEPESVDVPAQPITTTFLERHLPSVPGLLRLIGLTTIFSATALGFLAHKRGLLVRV
# Cholinesterase [7] = biological target: Cholinesterase (Equus caballus, UniProt P81908); test: Inhibition of equine butyrylcholinesterase using butyrylthiocholine iodide as substrate incubated for 15 mins by Ellman's method
# Cholinesterase (Equus caballus, UniProt P81908), sequence (P81908 whole entry): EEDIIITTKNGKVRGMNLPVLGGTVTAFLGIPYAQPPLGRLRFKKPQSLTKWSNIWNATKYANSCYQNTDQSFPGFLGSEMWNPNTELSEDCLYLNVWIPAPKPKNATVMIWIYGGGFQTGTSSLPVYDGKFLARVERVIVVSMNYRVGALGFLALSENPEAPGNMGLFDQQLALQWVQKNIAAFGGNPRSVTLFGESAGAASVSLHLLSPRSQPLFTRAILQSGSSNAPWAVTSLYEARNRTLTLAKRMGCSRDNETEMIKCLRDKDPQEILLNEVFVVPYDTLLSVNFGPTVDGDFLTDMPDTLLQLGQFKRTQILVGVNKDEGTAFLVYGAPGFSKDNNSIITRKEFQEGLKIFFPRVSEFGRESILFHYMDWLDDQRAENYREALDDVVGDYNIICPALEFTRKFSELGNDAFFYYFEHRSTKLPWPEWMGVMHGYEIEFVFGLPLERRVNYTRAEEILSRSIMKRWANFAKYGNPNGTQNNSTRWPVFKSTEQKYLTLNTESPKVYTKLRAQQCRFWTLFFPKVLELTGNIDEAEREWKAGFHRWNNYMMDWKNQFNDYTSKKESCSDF
# Procedure, shortened: (§3)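 Modified Ellman assay in phosphate buffer pH 8.0, with enzyme at 0.05 U/mL final: eel AChE, equine serum BuChE or human serum BuChE. Test compound was added at several concentrations, and blanks lacked enzyme.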
# [8] = Inhibition of Cu2+-induced amyloid beta (1 to 42 residues) aggregation at 25 uM after 24 hrs by thioflavin T-based fluorescence assay relative to control
# Procedure, shortened: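 Aβ1-42 (25 μM final) with Cu2+ (25 μM final) in 20 mM HEPES pH 6.6, 150 NaCl, ± compound 25 μM final, 37 °C for 24 h; 5 μM ThT in 50 mM glycine-NaOH pH 8.50 added; ex 446/em 490 nm; triplicate.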
# [9] = Antioxidant activity assessed as AAPH scavenging activity by ORAC fluorescein assay; type: functional; procedure, shortened: as §1
# [10] = biological target: T3, Amine oxidase [flavin-containing] B; test: Inhibition of MAO-B (unknown origin) relative to control
# Acetylcholinesterase [11] = biological target: T1, Acetylcholinesterase; test: Inhibition of Electric eel AChE; procedure, shortened: as §3
# [12] = biological target: Amyloid-beta precursor protein (Homo sapiens) (UniProt P05067); test: Inhibition of self-induced amyloid beta ( 1 to 42 residues) (unknown origin) aggregation relative to control; conditions: concentration not given here; procedure, shortened: as §2
# [13] = biological target: T3, Amine oxidase [flavin-containing] B; test: Inhibition of MAO-B (unknown origin)
# Cholinesterase [14] = biological target: T4, Cholinesterase (Homo sapiens, UniProt P06276); test: Inhibition of human BuChE using butyrylthiocholine iodide as substrate incubated for 15 mins by Ellman's method; procedure, shortened: as §3
# T4 sequence (P06276 whole entry): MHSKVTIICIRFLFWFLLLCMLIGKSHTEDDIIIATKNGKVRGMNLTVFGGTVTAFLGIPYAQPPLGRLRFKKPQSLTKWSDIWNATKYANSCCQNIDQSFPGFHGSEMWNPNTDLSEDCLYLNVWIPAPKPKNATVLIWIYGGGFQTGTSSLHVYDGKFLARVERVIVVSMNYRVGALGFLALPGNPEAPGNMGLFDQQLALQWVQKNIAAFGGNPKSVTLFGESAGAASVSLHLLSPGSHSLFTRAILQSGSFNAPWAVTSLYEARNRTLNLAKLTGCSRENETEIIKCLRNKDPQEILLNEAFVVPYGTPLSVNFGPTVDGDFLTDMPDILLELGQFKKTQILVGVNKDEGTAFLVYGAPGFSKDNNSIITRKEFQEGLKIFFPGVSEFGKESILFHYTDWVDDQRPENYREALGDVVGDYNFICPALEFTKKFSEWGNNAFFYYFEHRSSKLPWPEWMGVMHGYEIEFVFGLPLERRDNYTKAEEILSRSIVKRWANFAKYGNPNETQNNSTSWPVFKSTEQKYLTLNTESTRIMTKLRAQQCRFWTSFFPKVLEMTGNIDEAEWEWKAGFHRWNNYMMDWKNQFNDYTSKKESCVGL
# Acetylcholinesterase [15] = biological target: Acetylcholinesterase (Homo sapiens, UniProt P22303); test: Inhibition of human AChE using acetylthiocholine iodide as substrate after 15 mins by Ellman's method
# Acetylcholinesterase (Homo sapiens, UniProt P22303), sequence (P22303 whole entry): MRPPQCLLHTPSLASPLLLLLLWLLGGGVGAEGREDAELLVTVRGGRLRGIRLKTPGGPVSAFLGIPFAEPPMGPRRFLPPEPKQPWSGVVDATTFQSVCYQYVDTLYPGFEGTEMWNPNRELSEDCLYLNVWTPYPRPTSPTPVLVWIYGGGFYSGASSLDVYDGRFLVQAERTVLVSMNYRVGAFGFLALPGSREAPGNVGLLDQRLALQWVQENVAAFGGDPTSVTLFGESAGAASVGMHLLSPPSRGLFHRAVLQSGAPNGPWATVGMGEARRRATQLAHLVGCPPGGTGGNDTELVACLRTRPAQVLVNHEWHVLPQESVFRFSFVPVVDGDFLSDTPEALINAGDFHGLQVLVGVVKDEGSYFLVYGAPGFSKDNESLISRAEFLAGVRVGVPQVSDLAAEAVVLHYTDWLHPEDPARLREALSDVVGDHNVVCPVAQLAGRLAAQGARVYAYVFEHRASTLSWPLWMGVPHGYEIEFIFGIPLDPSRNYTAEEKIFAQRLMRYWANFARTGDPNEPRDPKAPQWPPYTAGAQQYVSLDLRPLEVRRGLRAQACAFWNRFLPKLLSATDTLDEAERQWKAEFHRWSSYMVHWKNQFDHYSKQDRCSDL
# Cholinesterase [16] = biological target: T4, Cholinesterase; test: Inhibition of BuChE (unknown origin)
# [17] = Disaggregation of Cu2+ induced preformed fibrils of amyloid beta (1 to 42) at 25 uM preincubated with Cu2+ for 24 hrs followed by compound addition and measured after 24 hrs by thioflavin-T based fluorescence assay relative to control
# Procedure, shortened: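 Aβ1-42 and Cu2+ (each 25 μM final) in 20 mM HEPES pH 6.6, 150 mM NaCl, preincubated 24 h at 37 °C; compound (25 μM final) added, another 24 h at 37 °C under film; 5 μM ThT in glycine-NaOH added; ex 446/em 490 nm; triplicate.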
Structure (SMILES),IC50 (Acetylcholinesterase [2]),inhibition at 10 µM [4],Ratio IC50 [5],IC50 [6],IC50 (Cholinesterase [7]),further results
CCN(CC)CCCCCCOc1ccc(/C=C/C(=O)c2ccc(OCCCCCCN(CC)CC)cc2O)cc1,3.7 µM,8.7%,1.1,1.6 µM,4.2 µM,Activity [1]: 1.1 Trolox eq; inhibition [3]: 63.7%; inhibition [8]: 84.2%
CCN(CC)c1ccc(/C=C/C(=O)c2cc(-c3ccc(C(C)C(=O)OC)cc3F)ccc2O)cc1 (stereo not drawn),–,–,–,–,–,Activity [9]: 3.3 Trolox eq; inhibition (INH) [10]: 75.5%
CCN(CC)Cc1ccc(/C=C/C(=O)c2ccc(OC)c(OC)c2)cc1O,–,–,–,–,–,IC50 (Acetylcholinesterase [11]): 440 nM; inhibition [12]: 55%; IC50 [13]: 1210 nM
O=C(/C=C/c1ccccc1)c1ccc(OCCCCCCN2CCCC2)cc1O,4.2 µM,9.5%,2.9,12.7 µM,12.3 µM,IC50 (Cholinesterase [14]): 15.8 µM; IC50 (Acetylcholinesterase [15]): 3.2 µM
CCN(C)C(=O)Oc1cccc(/C=C/C(=O)c2ccccc2O)c1,–,–,–,–,–,IC50 (Cholinesterase [16]): 3.1 µM
COc1cc(/C=C/C(=O)CC(=O)/C=C/c2ccc(O)c(OC)c2)ccc1O,–,–,–,–,–,Activity [17]: 56.5%; inhibition [8]: 76.5%
O=C(/C=C/c1ccc(OCCCCCCN2CCCC2)cc1)c1ccccc1O,8.9 µM,15.6%,5.6,18.5 µM,50.2 µM,–
